The target in assay [1] is T1, Transient receptor potential cation channel subfamily V member 1 (Homo sapiens, UniProt Q8NER1). The assay is described as follows: Antagonist activity at human TRPv1 receptor expressed in HEK293 cells assessed as inhibition of 0.1 um capsaicin-induced stimulation of intracellular calcium level using Fluo4-AM dye based fluorimetric assay. The assay is classed as functional, cell-based. The method, boiled down:
(§1)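 Fluo-4 AM loaded stable HEK293 cells in Tyrode's buffer, read at 25 °C (ex 488/em 516 nm). Test compound added to the cuvette 5 min before the agonist: capsaicin 0.1 μM (TRPV1), AITC 100 μM (TRPA1), LPC 3 μM (TRPV2). Agonist alone taken as 100%. IC50 for half-maximal inhibition from curve fit. At least triplicate.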
(Calcium flux is commonly read through the fluorescence of an indicator in the cells.)

The target of assay [2] is T2, Transient receptor potential cation channel subfamily V member 2 (Rattus norvegicus, UniProt Q9WUD2).
T2 sequence (Q9WUD2 whole entry): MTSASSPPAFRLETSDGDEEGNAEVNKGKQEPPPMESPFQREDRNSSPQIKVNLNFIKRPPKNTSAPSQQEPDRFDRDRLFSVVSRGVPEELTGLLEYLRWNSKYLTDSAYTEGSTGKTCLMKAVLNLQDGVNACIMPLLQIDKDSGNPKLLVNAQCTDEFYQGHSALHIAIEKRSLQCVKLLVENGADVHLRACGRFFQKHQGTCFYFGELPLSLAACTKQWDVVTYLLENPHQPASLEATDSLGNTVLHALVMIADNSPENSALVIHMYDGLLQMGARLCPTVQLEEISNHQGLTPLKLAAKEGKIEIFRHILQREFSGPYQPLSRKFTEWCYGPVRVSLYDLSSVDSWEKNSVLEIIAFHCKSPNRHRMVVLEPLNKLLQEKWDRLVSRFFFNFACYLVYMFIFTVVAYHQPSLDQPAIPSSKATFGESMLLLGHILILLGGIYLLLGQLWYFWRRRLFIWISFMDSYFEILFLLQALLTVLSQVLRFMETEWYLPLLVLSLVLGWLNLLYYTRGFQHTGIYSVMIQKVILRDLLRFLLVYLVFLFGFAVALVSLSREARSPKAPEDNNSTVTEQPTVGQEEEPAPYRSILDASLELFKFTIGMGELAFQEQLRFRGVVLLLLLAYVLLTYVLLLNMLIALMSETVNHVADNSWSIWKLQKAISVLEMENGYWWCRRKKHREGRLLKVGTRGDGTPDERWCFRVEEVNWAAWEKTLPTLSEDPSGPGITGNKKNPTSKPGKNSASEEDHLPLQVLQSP
The assay is described as follows: Antagonist activity at rat recombinant TRPV2 receptor expressed in HEK293 cells assessed as inhibition of 3 uM lysophosphatidylcholine-induced stimulation of intracellular calcium level using Fluo4-AM dye based fluorimetric assay. Type of assay: functional, cell-based. Summed up: as §1

Assay [3] has as its target T3, Transient receptor potential cation channel subfamily V member 2 (Rattus norvegicus) (UniProt Q9WUD2).
T3 sequence (whole entry): T2 sequence (Q9WUD2 whole entry)
Description: Agonist activity at rat recombinant TRPV2 receptor expressed in HEK293 cells assessed as stimulation of intracellular calcium level using Fluo4-AM dye based fluorimetric assay relative to 4 uM ionomycin. Type of assay: functional, cell-based.

The target in assay [4] is Cannabinoid receptor 2 (Homo sapiens, UniProt P34972). The assay is described as follows: Displacement of [3H]-CP-55,940 from human recombinant CB2 receptor expressed in HEK293 cells membrane incubated for 90 mins. The assay is classed as cell membranes. (In general: Displacement assays read how much labelled ligand stays bound in the presence of the test substance.)
Sequence of Cannabinoid receptor 2 (P34972 whole entry): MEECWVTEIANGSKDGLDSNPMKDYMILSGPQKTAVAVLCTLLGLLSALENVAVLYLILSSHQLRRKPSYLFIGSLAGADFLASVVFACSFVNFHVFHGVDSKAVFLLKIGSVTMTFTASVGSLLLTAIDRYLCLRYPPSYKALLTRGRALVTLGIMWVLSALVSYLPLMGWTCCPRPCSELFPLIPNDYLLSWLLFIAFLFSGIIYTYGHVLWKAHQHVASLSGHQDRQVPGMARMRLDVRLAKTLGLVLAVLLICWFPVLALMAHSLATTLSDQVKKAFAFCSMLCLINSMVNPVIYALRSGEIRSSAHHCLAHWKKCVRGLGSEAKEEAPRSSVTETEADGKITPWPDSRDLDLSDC
Assay [5] deals with T2, Transient receptor potential cation channel subfamily V member 2. The assay is described as follows: Agonist activity at rat recombinant TRPV2 receptor expressed in HEK293 cells assessed as stimulation of intracellular calcium level using Fluo4-AM dye based fluorimetric assay. The assay is classed as functional, cell-based. Summed up: (§2)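 Stable HEK293 lines (G-418 selected, expression checked by qPCR) loaded 1 h at room temperature with Fluo-4 AM 4 μM. Cells washed and resuspended in Tyrode's buffer pH 7.4. Fluorescence (ex 488/em 516 nm) read in a stirred cuvette at 25 °C before and after test compound at various concentrations. EC50 from sigmoidal variable-slope fit. At least triplicate.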

Assay [6] deals with T4, Transient receptor potential cation channel subfamily A member 1 (Rattus norvegicus, UniProt Q6RI86). The assay is described as follows: Antagonist activity at rat recombinant TRPA1 receptor expressed in HEK293 cells assessed as inhibition of 100 uM allyl isothiocyanate-induced stimulation of intracellular calcium level using Fluo4-AM dye based fluorimetric assay. Type of assay: functional, cell-based. Summed up:
as §1

In assay [7] the target is Transient receptor potential cation channel subfamily M member 8 (Rattus norvegicus, UniProt Q8R455). Description: Antagonist activity at rat recombinant TRPM8 receptor expressed in HEK293 cells assessed as inhibition of 0.25 uM icilin-induced stimulation of intracellular calcium level using Fluo4-AM dye based fluorimetric assay. The assay is classed as functional, cell-based. Summed up: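 Fluo-4 AM loaded rat TRPM8 HEK293 cells in Tyrode's buffer, read at 22 °C with a Peltier-controlled cuvette. Compound added 5 min before 0.25 μM icilin, whose effect alone was taken as 100%. IC50 for half-maximal inhibition from curve fit. At least triplicate.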
Sequence of Transient receptor potential cation channel subfamily M member 8 (Q8R455 whole entry): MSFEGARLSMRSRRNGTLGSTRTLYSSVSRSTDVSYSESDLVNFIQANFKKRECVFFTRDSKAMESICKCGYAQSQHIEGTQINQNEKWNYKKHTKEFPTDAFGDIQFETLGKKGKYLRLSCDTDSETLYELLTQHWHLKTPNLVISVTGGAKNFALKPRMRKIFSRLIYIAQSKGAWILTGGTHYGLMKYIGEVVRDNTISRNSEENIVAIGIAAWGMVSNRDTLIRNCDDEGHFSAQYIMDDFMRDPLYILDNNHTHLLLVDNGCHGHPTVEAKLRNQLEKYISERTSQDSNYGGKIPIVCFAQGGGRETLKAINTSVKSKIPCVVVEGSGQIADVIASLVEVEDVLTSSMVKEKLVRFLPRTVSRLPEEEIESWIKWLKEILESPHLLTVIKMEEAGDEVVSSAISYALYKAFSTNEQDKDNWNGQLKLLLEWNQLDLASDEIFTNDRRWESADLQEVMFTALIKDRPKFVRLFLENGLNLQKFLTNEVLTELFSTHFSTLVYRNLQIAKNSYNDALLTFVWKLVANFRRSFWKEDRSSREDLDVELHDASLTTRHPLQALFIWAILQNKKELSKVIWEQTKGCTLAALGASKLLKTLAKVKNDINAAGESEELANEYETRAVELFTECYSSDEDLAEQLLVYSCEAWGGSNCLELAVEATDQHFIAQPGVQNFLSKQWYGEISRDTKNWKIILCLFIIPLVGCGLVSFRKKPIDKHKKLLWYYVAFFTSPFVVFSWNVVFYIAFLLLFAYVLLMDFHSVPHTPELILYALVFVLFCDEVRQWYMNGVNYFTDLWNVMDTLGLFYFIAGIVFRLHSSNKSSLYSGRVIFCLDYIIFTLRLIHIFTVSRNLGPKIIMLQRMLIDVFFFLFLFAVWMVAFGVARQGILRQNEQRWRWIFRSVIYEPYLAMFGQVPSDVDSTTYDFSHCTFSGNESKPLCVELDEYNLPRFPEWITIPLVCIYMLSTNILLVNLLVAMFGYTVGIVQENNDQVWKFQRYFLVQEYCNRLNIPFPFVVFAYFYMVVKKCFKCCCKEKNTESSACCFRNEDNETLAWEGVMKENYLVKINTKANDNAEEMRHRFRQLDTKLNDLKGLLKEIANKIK

The target of assay [8] is Transient receptor potential cation channel subfamily A member 1 (Rattus norvegicus) (UniProt Q6RI86). The assay is described as follows: Agonist activity at rat recombinant TRPA1 receptor expressed in HEK293 cells assessed as stimulation of intracellular calcium level using Fluo4-AM dye based fluorimetric assay relative to allyl isothiocyanate. Type of assay: functional, cell-based.
Sequence of Transient receptor potential cation channel subfamily A member 1 (Rattus norvegicus) (Q6RI86 whole entry): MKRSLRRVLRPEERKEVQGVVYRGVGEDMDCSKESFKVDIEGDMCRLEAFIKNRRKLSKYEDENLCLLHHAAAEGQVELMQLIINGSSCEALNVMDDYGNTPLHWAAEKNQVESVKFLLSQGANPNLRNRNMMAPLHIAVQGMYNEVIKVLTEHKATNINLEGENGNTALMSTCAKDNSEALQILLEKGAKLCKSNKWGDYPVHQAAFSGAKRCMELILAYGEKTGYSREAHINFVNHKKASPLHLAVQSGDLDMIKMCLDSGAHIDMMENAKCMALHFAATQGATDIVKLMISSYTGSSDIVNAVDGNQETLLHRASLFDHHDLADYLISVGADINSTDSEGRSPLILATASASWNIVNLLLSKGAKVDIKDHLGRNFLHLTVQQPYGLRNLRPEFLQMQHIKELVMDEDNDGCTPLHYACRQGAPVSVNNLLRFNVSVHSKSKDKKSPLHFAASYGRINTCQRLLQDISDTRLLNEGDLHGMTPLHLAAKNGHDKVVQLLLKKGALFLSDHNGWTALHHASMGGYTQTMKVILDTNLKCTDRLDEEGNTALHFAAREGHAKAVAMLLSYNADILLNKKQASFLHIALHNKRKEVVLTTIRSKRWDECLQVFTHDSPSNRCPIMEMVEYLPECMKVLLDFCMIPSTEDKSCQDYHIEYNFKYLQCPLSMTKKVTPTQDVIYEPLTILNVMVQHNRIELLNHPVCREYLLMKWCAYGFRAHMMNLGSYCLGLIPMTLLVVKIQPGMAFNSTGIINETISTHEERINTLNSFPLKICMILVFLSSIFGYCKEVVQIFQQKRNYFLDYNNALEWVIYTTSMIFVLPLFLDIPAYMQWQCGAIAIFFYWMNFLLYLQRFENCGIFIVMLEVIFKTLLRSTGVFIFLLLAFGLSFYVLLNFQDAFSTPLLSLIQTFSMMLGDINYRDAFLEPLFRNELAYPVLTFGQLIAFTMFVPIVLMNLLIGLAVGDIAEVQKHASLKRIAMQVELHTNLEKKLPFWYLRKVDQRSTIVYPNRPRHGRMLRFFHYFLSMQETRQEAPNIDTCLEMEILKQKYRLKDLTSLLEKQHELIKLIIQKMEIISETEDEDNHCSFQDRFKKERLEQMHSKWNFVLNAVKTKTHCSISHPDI

Assay [9] deals with T4, Transient receptor potential cation channel subfamily A member 1. The assay is described as follows: Agonist activity at rat recombinant TRPA1 receptor expressed in HEK293 cells assessed as stimulation of intracellular calcium level using Fluo4-AM dye based fluorimetric assay. Type of assay: functional, cell-based. The method, boiled down:
as §2

Assay [10] has as its target Cannabinoid receptor 1 (Homo sapiens, UniProt P21554). Description: Displacement of [3H]-CP-55,940 from human recombinant CB1 receptor expressed in HEK293 cells membrane incubated for 90 mins. Type of assay: cell membranes.
The target of assay [11] is T1, Transient receptor potential cation channel subfamily V member 1. Description: Agonist activity at human TRPv1 receptor expressed in HEK293 cells assessed as stimulation of intracellular calcium level using Fluo4-AM dye based fluorimetric assay. Type of assay: functional, cell-based. Summed up: as §2
Assay [12] shares this target. The assay is described as follows: Agonist activity at human TRPv1 receptor expressed in HEK293 cells assessed as stimulation of intracellular calcium level using Fluo4-AM dye based fluorimetric assay relative to 4 uM ionomycin. The assay is classed as functional, cell-based.

SMILES strings stand for the structures.

T4 sequence (Q6RI86 whole entry): as above
T1 sequence (Q8NER1 whole entry): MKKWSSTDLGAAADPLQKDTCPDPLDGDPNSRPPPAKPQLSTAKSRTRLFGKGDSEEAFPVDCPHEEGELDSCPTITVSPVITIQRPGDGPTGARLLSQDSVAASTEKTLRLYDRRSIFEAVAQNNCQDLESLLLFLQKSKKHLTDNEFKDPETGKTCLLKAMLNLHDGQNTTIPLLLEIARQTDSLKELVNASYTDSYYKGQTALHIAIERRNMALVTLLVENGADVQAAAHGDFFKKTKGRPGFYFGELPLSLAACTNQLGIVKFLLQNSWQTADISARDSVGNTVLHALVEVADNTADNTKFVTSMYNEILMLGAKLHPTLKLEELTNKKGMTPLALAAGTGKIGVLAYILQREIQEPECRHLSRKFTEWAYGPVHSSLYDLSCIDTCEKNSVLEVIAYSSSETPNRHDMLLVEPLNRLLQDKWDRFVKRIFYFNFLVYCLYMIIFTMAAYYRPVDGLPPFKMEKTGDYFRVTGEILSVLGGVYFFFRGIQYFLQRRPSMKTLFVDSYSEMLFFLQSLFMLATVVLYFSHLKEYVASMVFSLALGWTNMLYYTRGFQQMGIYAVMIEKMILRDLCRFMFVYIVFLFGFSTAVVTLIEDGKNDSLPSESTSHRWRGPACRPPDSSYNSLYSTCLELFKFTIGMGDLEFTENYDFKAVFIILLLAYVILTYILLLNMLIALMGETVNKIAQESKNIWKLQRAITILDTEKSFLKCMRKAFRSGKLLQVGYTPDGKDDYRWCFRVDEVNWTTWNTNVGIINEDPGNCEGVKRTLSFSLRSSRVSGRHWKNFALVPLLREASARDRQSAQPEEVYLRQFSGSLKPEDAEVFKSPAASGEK
Sequence of Cannabinoid receptor 1 (P21554 whole entry): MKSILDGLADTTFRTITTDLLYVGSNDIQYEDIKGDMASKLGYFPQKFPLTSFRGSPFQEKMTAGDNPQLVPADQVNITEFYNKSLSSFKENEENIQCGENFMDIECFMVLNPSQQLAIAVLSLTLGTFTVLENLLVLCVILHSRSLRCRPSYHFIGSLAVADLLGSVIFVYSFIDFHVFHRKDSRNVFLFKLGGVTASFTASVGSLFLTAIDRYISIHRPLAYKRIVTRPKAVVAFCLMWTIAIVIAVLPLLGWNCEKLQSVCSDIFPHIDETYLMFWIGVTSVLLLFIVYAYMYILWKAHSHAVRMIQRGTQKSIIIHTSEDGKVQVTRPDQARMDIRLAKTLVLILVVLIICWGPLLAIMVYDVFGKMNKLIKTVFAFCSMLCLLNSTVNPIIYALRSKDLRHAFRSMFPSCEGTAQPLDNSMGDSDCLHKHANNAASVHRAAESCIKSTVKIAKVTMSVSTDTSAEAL

The term IC50 denotes the point on the concentration scale where inhibition reaches its midpoint. As a reminder, the Emax is the maximal effect, on the per cent scale that the assay sets. Broadly, the Ki is the dissociation constant of the complex between target and ligand, obtained from inhibition or displacement. As usually defined, the EC50 is the concentration that produces a half-maximal response. In the case of `CCCCCc1cc(O)c(C/C=C(\C)CCC=C(C)C)c(O)c1` [CANNABIGEROL], the half-maximal inhibitory concentration (IC50) in assay [1] was 2.6 µM; in [2], 1500 nM; in assay [4], 3460 nM; in assay [6], 13 µM; in assay [7] it was 160 nM; in assay [10], 3.31 µM. Further, the maximal response (Emax) is 73.6% in [3], 99.9% in [8] and 33.8% in [12]. Moreover, the inhibitory constant (Ki) in assay [4] came out at 880 nM; in assay [10], 760 nM. Further, the EC50 was 1700 nM in [5], 700 nM in assay [9] and 1300 nM in assay [11].

In the case of `CCCCCc1cc(O)c(C/C=C(\C)CC/C=C(\C)CCC=C(C)C)c(O)c1` [SESQUICANNABIGEROL], the IC50 in [1] amounted to 5.7 µM; in assay [2] it was 2300 nM; in [4] it was 710 nM; in [6], 1.2 µM; in assay [7], 950 nM; in assay [10], 3.27 µM. For the same molecule, the Emax in assay [3] amounted to 56%; in [8], 164%; in [12], 38.8%. In addition, the figures for the Ki in assay [4] and in assay [10] were 180 nM and 750 nM, respectively. Further, the concentration for a half-maximal effect (EC50) in assay [5] is 2700 nM; in assay [9] it was 1700 nM; in [11], 4400 nM.

Values taken from ChEMBL document CHEMBL1821606, “Bioactive prenylogous cannabinoid from fiber hemp (Cannabis sativa)” (J Nat Prod, 2011).
